For series [1], the system named is Escherichia coli. Kind of series: Antimicrobial activity against Escherichia coli ATCC 8739 assessed as inhibition of microbial growth incubated for 24 hrs. As to conditions: ATCC 8739, 24 h. The class given is functional. An outline of the steps:
(§1)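 Broth microdilution. Strains grown overnight on TSA at 37°C, suspended to 10⁸ CFU/mL in Tryptone-Sel, then diluted to 10⁶ CFU/mL in double-strength Mueller-Hinton broth. Two-fold serial dilutions in sterile water (pH 7.4–7.7) mixed 1:1 with inoculum. Incubation 24 h at 37°C. MIC is the lowest concentration inhibiting growth. Duplicate wells, three independent experiments.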

For series [2], the system named is Escherichia coli. Kind of series: Antimicrobial activity against Escherichia coli ATCC 8739 assessed as inhibition of microbial growth measured after 8 passes in presence of sublethal compound concentration concentrations. The class given is functional.
Series [3] has as its system Bacillus subtilis. Kind of series: Antimicrobial activity against Bacillus subtilis ATCC 6633 assessed as inhibition of microbial growth incubated for 24 hrs. The class given is functional. Particulars: ATCC 6633, 24 h. An outline of the steps:
as §1

In series [4] the test system is Staphylococcus aureus. Kind of series: Antimicrobial activity against Staphylococcus aureus ATCC 6538 assessed as inhibition of microbial growth incubated for 24 hrs. In kind it is functional. Particulars: ATCC 6538, 24 h. An outline of the steps:
as §1

Series [5] deals with Enterococcus faecalis. In words: Antimicrobial activity against Enterococcus faecalis ATCC 29121 assessed as inhibition of microbial growth incubated for 24 hrs. The class given is functional. Particulars: ATCC 29121, 24 h. An outline of the steps:
as §1

The test system of series [6] is Pseudomonas aeruginosa. Kind of series: Antimicrobial activity against Pseudomonas aeruginosa ATCC 9027 assessed as inhibition of microbial growth incubated for 24 hrs. In kind it is functional. As to conditions: ATCC 9027, 24 h. An outline of the steps: as §1
Series [7] relates to Candida albicans. Kind of series: Antimicrobial activity against Candida albicans ATCC 10231 assessed as inhibition of microbial growth incubated for 48 hrs. The class given is functional. As to conditions: ATCC 10231, 48 h. An outline of the steps: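 C. albicans grown 48 h on Sabouraud at 20–25°C, suspended to 10⁸ CFU/mL, then diluted to 10⁶ CFU/mL in double-strength Mueller-Hinton broth. Two-fold serial dilutions in water (pH 7.4–7.7) mixed 1:1 with inoculum. Incubation 48 h at 25°C. MIC is the lowest concentration inhibiting growth. Duplicate wells, three independent experiments.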

Series [8] can be described thus: Hemolytic activity in human RBC assessed as induction of hemolysis incubated for 1 hr. The class given is cell-based, Erythrocyte. Particulars: red blood cells (erythrocytes), read-out: HD50. An outline of the steps: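 Human RBCs washed in PBS and used at 5% packed cell volume, mixed 1:1 with two-fold serial dilutions in PBS (pH 7.4–7.7). Incubation 1 h at 37°C, then centrifugation at 1500g for 10 min at 5°C. Supernatant absorbance read at 490 nm against PBS (0%) and 1% SDS/Tris (100%) controls. HC50 from three independent experiments, double duplicate.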

Series [9] concerns Bacillus subtilis. In words: Microbicidal activity against Bacillus subtilis ATCC 6633 assessed as inhibition of colony growth incubated for 24 hrs followed by replating and further incubated for 24 hrs. In kind it is functional. Particulars: ATCC 6633, 24 h.
The subject of series [10] is Staphylococcus aureus. Kind of series: Microbicidal activity against Staphylococcus aureus ATCC 6538 assessed as inhibition of colony growth incubated for 24 hrs followed by replating and further incubated for 24 hrs. The class given is functional. As to conditions: ATCC 6538, 24 h.
Series [11] concerns Enterococcus faecalis. In words: Microbicidal activity against Enterococcus faecalis ATCC 29121 assessed as inhibition of colony growth incubated for 24 hrs followed by replating and further incubated for 24 hrs. In kind it is functional. Particulars: ATCC 29121, 24 h.
Series [12] concerns Escherichia coli. Kind of series: Microbicidal activity against Escherichia coli ATCC 8739 assessed as inhibition of colony growth incubated for 24 hrs followed by replating and further incubated for 24 hrs. Particulars: ATCC 8739, 24 h. The class given is functional.
Series [13] concerns Pseudomonas aeruginosa. In words: Microbicidal activity against Pseudomonas aeruginosa ATCC 9027 assessed as inhibition of colony growth incubated for 24 hrs followed by replating and further incubated for 24 hrs. The class given is functional. Particulars: ATCC 9027, 24 h.
Series [14] deals with Candida albicans. In words: Microbicidal activity against Candida albicans ATCC 10231 assessed as inhibition of colony growth incubated for 48 hrs followed by replating and further incubated for 48 hrs. In kind it is functional. Particulars: ATCC 10231, 48 h.
Series [15] deals with Escherichia coli. In words: Induction of membrane depolarization in Escherichia coli ATCC 8739 incubated for 2 hrs by [DiSC3(5)] probe based fluorescence assay. In kind it is functional, organism-based. An outline of the steps:
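E. coli ATCC8739 grown 2 h at 37°C in Mueller-Hinton broth, washed and resuspended in 20 mM glucose/5 mM HEPES pH 7.2 to OD600 0.05. DiSC3(5) added at 0.6 µM final and preincubated at 37°C until fluorescence stabilized. Compound added at 0.19–12.5 µM final; fluorescence (ex 620, em 670 nm) followed over 30 min. Duplicate, three independent experiments.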

In series [16] the test system is Escherichia coli. Kind of series: Antimicrobial activity against Escherichia coli ATCC 8739 assessed as induction of blisters and protruding vesicles on cell surface at 1 to 8 times MIC incubated for 60 mins by surface electron microscopy. The class given is functional, organism-based.
The subject of series [17] is Escherichia coli. In words: Antimicrobial activity against Escherichia coli ATCC 8739 assessed as induction of spherical elements around bacteria at 1 to 8 times MIC incubated for 60 mins by surface electron microscopy. The class given is functional, organism-based.
In series [18] the test system is Escherichia coli. Kind of series: Antimicrobial activity against Escherichia coli ATCC 8739 assessed as increase in region of cellular aggregation at 1 to 8 times MIC incubated for 60 mins by surface electron microscopy. The class given is functional, organism-based.
In series [19] the test system is Escherichia coli. In words: Antimicrobial activity against Escherichia coli ATCC 8739 assessed as reduction in viable bacterial cell count at 1 times MIC incubated up to 120 mins by time kill assay relative to control. In kind it is functional.
Series [20] deals with Escherichia coli. In words: Antimicrobial activity against Escherichia coli ATCC 8739 assessed as reduction in viable bacterial cell count at 8 times MIC incubated up to 120 mins by time kill assay relative to control. In kind it is functional.
Series [21] concerns Escherichia coli. Kind of series: Antimicrobial activity against Escherichia coli ATCC 8739 assessed as reduction in viable bacterial cell count at 4 to 8 times MIC incubated for 40 to 60 mins by time kill assay relative to control. In kind it is functional, organism-based.
Series [22] deals with Escherichia coli. In words: Antimicrobial activity against Escherichia coli ATCC 8739 assessed as effect on bacterial morphology by measuring bacterial length at 1 to 8 times MIC incubated for 60 mins by surface electron microscopy (reference value: 2 micrometer). The class given is functional.

Values after ≈ are worked out from the molar mass of the structure shown. Active and inactive are the calls of the source. The rule behind the calls is not given here.

On to `CO/N=C(\C(=O)N[C@@H]1C(=O)N2C(C(=O)O)=C(COC(C)=O)CS[C@H]12)c1csc(N)n1` [CEFOTAXIME], for which the results for the MIC with Escherichia coli [1] and in the series with Escherichia coli [2] were below 0.05 µg/mL and 0.8 µg/mL, respectively.
With `CC(=O)N[C@@H](CCCNC(=N)N)c1nc(C)sc1C(=O)N[C@@H](C)c1nc(CCCNC(=N)N)sc1C(=O)N[C@@H](C)c1nc(C)sc1C(=O)N[C@@H](CCCNC(=N)N)c1nc(C)sc1C(=O)N[C@@H](C)c1nc(CCCNC(=N)N)sc1C(=O)N[C@@H](C)c1nc(C)sc1C(=O)N[C@@H](CCCNC(=N)N)c1nc(C)sc1C(=O)N[C@@H](C)c1nc(CCCNC(=N)N)sc1C(=O)N[C@@H](C)c1nc(C)sc1C(N)=O`, the minimal inhibitory concentration (MIC) came out at 0.5 µM in the series on Bacillus subtilis [3]; 14.6 µM in the series with Staphylococcus aureus [4]; 100 µM in the series on Enterococcus faecalis [5]; 0.8 µM in the series with Escherichia coli [1]; 54 µM in the series with Pseudomonas aeruginosa [6]; 9.4 µM in the series on Candida albicans [7]. Moreover, in series [8], the HC50 at 1 h was above 100 µM. Besides, the MBC was 0.5 µM (≈ 1.04 µg/mL) in the series on Bacillus subtilis [9]; 16.5 µM (≈ 34.4 µg/mL) in the series on Staphylococcus aureus [10]; above 100 µM in the series with Enterococcus faecalis [11]; 0.8 µM (≈ 1.67 µg/mL) with Escherichia coli [12]; 100 µM (≈ 208 µg/mL) in the series with Pseudomonas aeruginosa [13]; 12.5 µM (≈ 26 µg/mL) with Candida albicans [14].
Regarding `CC(=O)N[C@@H](CCCCN)c1nc(C)sc1C(=O)N[C@@H](C)c1nc(CCCCN)sc1C(=O)N[C@@H](C)c1nc(C)sc1C(N)=O`, the minimal inhibitory concentration (MIC) with Bacillus subtilis [3], in the series on Staphylococcus aureus [4], with Enterococcus faecalis [5], with Escherichia coli [1], in the series with Pseudomonas aeruginosa [6] and in the series on Candida albicans [7] was above 150 µM throughout. In addition, the HC50 at 1 h in [8] was above 100 µM. The MBC in the series on Bacillus subtilis [9], in the series with Staphylococcus aureus [10], with Enterococcus faecalis [11], with Escherichia coli [12], in the series with Pseudomonas aeruginosa [13] and with Candida albicans [14] was above 150 µM in each case.
Take `CC(=O)N[C@@H](CCCNC(=N)N)c1nc(C)sc1C(=O)N[C@@H](C)c1nc(CCCNC(=N)N)sc1C(=O)N[C@@H](C)c1nc(C)sc1C(=O)N[C@@H](CCCNC(=N)N)c1nc(C)sc1C(=O)N[C@@H](C)c1nc(CCCNC(=N)N)sc1C(=O)N[C@@H](C)c1nc(C)sc1C(=O)N[C@@H](CCCNC(=N)N)c1nc(C)sc1C(=O)N[C@@H](C)c1nc(CCCNC(=N)N)sc1C(=O)N[C@@H](C)c1nc(C)sc1C(=O)N[C@@H](CCCNC(=N)N)c1nc(C)sc1C(=O)N[C@@H](C)c1nc(CCCNC(=N)N)sc1C(=O)N[C@@H](C)c1nc(C)sc1C(N)=O`: the Activity result with Escherichia coli [15] was “Dose-dependent effect”; in the series on Escherichia coli [17], “Dose-dependent effect”; in the series on Escherichia coli [19], 0.95 log10CFU/ml; in the series with Escherichia coli [20] it was 4.73 log10CFU/ml; with Escherichia coli [22] it was 1.3 um. Besides, the outcome in the series on Escherichia coli [16], in the series with Escherichia coli [18] and with Escherichia coli [21] was Active. The MIC in the series on Bacillus subtilis [3] was 0.6 µM; in the series on Staphylococcus aureus [4] it was 3.1 µM; with Enterococcus faecalis [5], 20.8 µM; in the series with Escherichia coli [1] it was 1.8 µM; in the series with Pseudomonas aeruginosa [6], 4.2 µM; in the series with Candida albicans [7], 6.2 µM. Besides, the HC50 at 1 h in series [8] is above 100 µM. Besides, the MBC came to 0.8 µM (≈ 2.21 µg/mL) in the series with Bacillus subtilis [9]; 7.8 µM (≈ 21.5 µg/mL) in the series with Staphylococcus aureus [10]; 25 µM (≈ 69 µg/mL) in the series with Enterococcus faecalis [11]; 2.3 µM (≈ 6.34 µg/mL) with Escherichia coli [12]; 4.7 µM (≈ 13 µg/mL) with Pseudomonas aeruginosa [13]; 6.2 µM (≈ 17.1 µg/mL) in the series with Candida albicans [14]. The MIC result in the series with Escherichia coli [2] is “Active”.

Values taken from ChEMBL document CHEMBL4619808, “Tailoring the Physicochemical Properties of Antimicrobial Peptides onto a Thiazole-Based γ-Peptide Foldamer” (J Med Chem, 2020).
